From ChEMBL document CHEMBL1125421, “Cholesterol lowering bile acid binding agents: novel lipophilic polyamines” (1992)

Assays:
Type in all cases: functional
Coturnix coturnix [1] = test: Effect on serum VLDL+LDL cholesterol (relative to cholestipol hydrochloride) at a dose of 50 mg/kg BW per day
Summary of the method: (§1)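 Cholesterol-fed Japanese quail given compound mixed in diet for 2 weeks; controls diet alone (n = 17-20), positive controls colestipol hydrochloride 1000 mg/kg per day (n = 8-10), treated groups 10 birds. Jugular bleed; VLDL+LDL precipitated from serum with PEG-8000 in 0.2 M glycine pH 9, centrifuged 2000g 45 min 4 °C. Log-transformed cholesterol gives T/C; relative potency from doses giving T/C=0.5 using common slope -0.79.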

Coturnix coturnix [2] = test: Effect on serum VLDL+LDL cholesterol (relative to cholestipol hydrochloride) at a dose 100 of mg/kg BW per day; summary of the method: as §1
Coturnix coturnix [3] = test: Effect on serum VLDL+LDL cholesterol (relative to cholestipol hydrochloride) at a dose of 150 mg/kg BW per day; summary of the method: as §1
Coturnix coturnix [4] = test: Effect on serum VLDL+LDL cholesterol (relative to cholestipol hydrochloride) at a doses of 50, 150 mg/kg BW per day; summary of the method: as §1
Coturnix coturnix [5] = test: Effect on serum VLDL+LDL cholesterol (relative to cholestipol hydrochloride) at a doses of 10, 25, 50, 100, 150 mg/kg BW per day; summary of the method: as §1
Coturnix coturnix [6] = test: Effect on serum VLDL+LDL cholesterol (relative to cholestipol hydrochloride) at a doses of 25,50 mg/kg BW per day; summary of the method: as §1
Coturnix coturnix [7] = test: Effect on serum VLDL+LDL cholesterol (relative to cholestipol hydrochloride) at a dose of 100, 300 mg/kg BW per day; summary of the method: as §1
Coturnix coturnix [8] = test: Effect on serum VLDL+LDL cholesterol (relative to cholestipol hydrochloride) at a doses of 100, 150, 300 mg/kg BW per day; summary of the method: as §1
Coturnix coturnix [9] = test: Effect on serum VLDL+LDL cholesterol (relative to cholestipol hydrochloride) at a doses of 25, 50, 100 mg/kg BW per day; summary of the method: as §1
Coturnix coturnix [10] = test: Effect on serum VLDL+LDL cholesterol (relative to cholestipol hydrochloride) at a dose of 100 mg/kg BW per day; summary of the method: as §1
Coturnix coturnix [11] = test: Effect on serum VLDL+LDL cholesterol (relative to cholestipol hydrochloride) at a doses of 25,50, 100 mg/kg BW per day; summary of the method: as §1

`O=C(NCCN(CCNC1CCCCCCCCCCC1)CCNC1CCCCCCCCCCC1)c1ccccc1` showed a Relative potency (Coturnix coturnix [1]) of 11.

Work on `CN(C)CCN(CCN(C)C1CCCCCCCCCCC1)CCN(C)C1CCCCCCCCCCC1` yielded a Relative potency (Coturnix coturnix [1]) of 24.

`CCCCCCCCCCCCCCCCNCCN(CCN)CCN` showed a Relative potency (Coturnix coturnix [2]) of 6.

`CN(CCN(CC[N+](C)(C)C)CC[N+](C)(C)C)C1CCCCCCCCCCC1.[I-].[I-]` showed a Relative potency (Coturnix coturnix [3]) of 2.

For `NCCN(CCNC1CCCCCCCCCCCCCC1)CCNC1CCCCCCCCCCCCCC1`, the Relative potency (Coturnix coturnix [3]) was 7.

Work on `COC(=O)CCN(CCN(CCN(CCC(=O)OC)C1CCCCCCCCCCC1)CCN(CCC(=O)OC)C1CCCCCCCCCCC1)C1CCCCCCCCCCC1` yielded a Relative potency (Coturnix coturnix [1]) of 4.

In the case of `C1CCCCCC(NCCN(CCNC2CCCCCCCCCCC2)CCNC2CCCCC2)CCCCC1`, the Relative potency (Coturnix coturnix [1]) is reported as 21.

`NCCN(CCN)CCNC1CCCCCCCCCCCCCCC1` showed a Relative potency (Coturnix coturnix [1]) of 10.

In the case of `COC(=O)CCNCCN(CCNCCC(=O)OC)CCNC1CCCCCCCCCCC1`, the Relative potency (Coturnix coturnix [4]) is reported as 7.

With `NCCN(CCNC1CCCCCCCCCCC1)CCNC1CCCCCCCCCCC1` the Relative potency (Coturnix coturnix [5]) was 13.

Work on `c1ccc(CNCCN(CCNC2CCCCCCCCCCC2)CCNC2CCCCCCCCCCC2)cc1` yielded a Relative potency (Coturnix coturnix [6]) of 18.

`C1CCCCCC(NCCN(CCNC2CCCCCCCCCCC2)CCNC2CCC3(CC2)OCCO3)CCCCC1` showed a Relative potency (Coturnix coturnix [6]) of 19.

In the case of `NCCN(CCN)CCNC1CCCCCCCCCCC1`, the Relative potency (Coturnix coturnix [7]) is reported as 5.

For `N#CCCNCCN(CCNCCC#N)CCNC1CCCCCCCCCCC1`, the Relative potency (Coturnix coturnix [3]) was 2.

Work on `N#CCCNCCN(CCNC1CCCCCCCCCCC1)CCNC1CCCCCCCCCCC1` yielded a Relative potency (Coturnix coturnix [1]) of 21.

In the case of `NCCN(CCN)CCNC1CCCCCCCCCCCCCC1`, the Relative potency (Coturnix coturnix [8]) is reported as 7.

With `CN(CCN(CCN(C)C1CCCCC1)CCN(C)C1CCCCC1)C1CCCCC1` the Relative potency (Coturnix coturnix [3]) was 5.

`NCCN(CCNC(=O)c1ccccc1)CCNC(=O)c1ccccc1` showed a Relative potency (Coturnix coturnix [9]) of 5.

Compound `NCCN(CCN)CCNCc1ccc(-c2ccccc2)cc1` has a Relative potency (Coturnix coturnix [10]) of 2.

In the case of `NCCCOCCN(CCOCCCN)CCOC1CCCCCCCCCCC1`, the Relative potency (Coturnix coturnix [3]) is reported as 2.

Compound `C1CCCCCC(NCCN(CCNC2CCCCCCCCCCC2)CCNC2CCCCCCCCCCC2)CCCCC1` has a Relative potency (Coturnix coturnix [11]) of 6.

Work on `C1CCC(NCCN(CCNC2CCCCC2)CCNC2CCCCC2)CC1` yielded a Relative potency (Coturnix coturnix [3]) of 3.

In the case of `NCCCNCCN(CCNCCCN)CCNC1CCCCCCCCCCC1`, the Relative potency (Coturnix coturnix [3]) is reported as 4.

`NCCNC(=O)CCNCCN(CCNCCC(=O)NCCN)CCNC1CCCCCCCCCCC1` showed a Relative potency (Coturnix coturnix [10]) of 5.

`c1ccc(CNCCN(CCNC2C3CC4CC(C3)CC2C4)CCNC2C3CC4CC(C3)CC2C4)cc1` (centres undefined) was tested, and the Relative potency (Coturnix coturnix [1]) was 13.

With `Cl.Cl.Cl.NCCN(CCNC1CCCCCCCCCCC1)CCNC1CCCCCCCCCCC1` the Relative potency (Coturnix coturnix [1]) was 13.

`Cl.Cl.Cl.c1ccc(CNCCN(CCNC2CCCCCCCCCCC2)CCNC2CCCCCCCCCCC2)cc1` was tested, and the Relative potency (Coturnix coturnix [1]) was 29.

Compound `CCN(CC)CCN(CCN(CC)CC)CCN(CC)C1CCCCCCCCCCC1.Cl.Cl.Cl` has a Relative potency (Coturnix coturnix [10]) of 8.

With `Cl.Cl.Cl.Cl.NCCN(CCNC1CCCCCCCCCCC1)CCNC1CCCCCCCCCCC1` the Relative potency (Coturnix coturnix [1]) was 12.
